Where a SMILES comes first, the peptide text is derived from it. [ ]: non-standard residue; d: D form. The star is where a group is joined. Phe(4-F) = N[CH](Cc1ccc(F)cc1)C(=O)O; Tos = Cc1ccc(S(=O)(=O)*)cc1

This test has as its target Integrin alpha-V/beta-3 (Homo sapiens) (UniProt P05106+P06756). The test is described as follows: Inhibition of human alphaVbeta3 receptor expressed in african green monkey Vero E6 cells assessed as inhibition of SNV infection in cells at 1 uM by immunofluorescent assay. It counts as cell-based. In short, it runs like this:
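Vero E6 cells (10^4/well, duplicate wells) were grown 24 h at 37 °C in MEM with 2.5% FBS. They were pretreated 1 h at 37 °C with small molecules (1 µM) or cyclic peptides (2 mM, in PBS pH 7.4). SNV strain SN77734 (500–1,000 FFU/ml) was then added for 1 h, then washed out. After 24–36 h, cells were fixed and stained with anti-SNV N plus FITC antibody, and foci counted. % inhibition is relative to untreated cells, normalized to ReoPro 80 µg/ml set as 80%; at least 4 replicates.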
In the case of `O=C(CSc1nc2nccnc2c(=O)n1Cc1ccc2c(c1)OCO2)NCCc1ccccc1`, the inhibition is 8%.
For the compound `N#Cc1ccccc1OCC(=O)N/N=C/c1cc(Br)ccc1OC(=O)c1ccccc1`, the inhibition came to 15%.
Under `COc1ccc(N2CCN(C(=O)Cc3csc4nc(-c5ccc(F)cc5)cn34)CC2)cc1` stands 0%; under `COc1ccc(S(=O)(=O)NC(CC(=O)NCc2ccc3c(c2)OCO3)c2ccco2)cc1` (stereo not given), 0%; under `CCCCN(CC)CCCNC(=O)C1CCCN(c2ncnc3onc(C)c23)C1` (stereo not given), 3.1%.
Then `O=C(CCCn1c(=O)c2sccc2n(Cc2ccc(F)cc2Cl)c1=O)NCc1ccco1`, with 12.2%.
Under `CCOC(=O)c1sc2nc(SCC(=O)NCc3ccccc3)n(Cc3ccco3)c(=O)c2c1C` stands 25.9%.
Consider `O=C(N/N=C1\C(=O)N(CN(Cc2ccccc2)Cc2ccccc2)c2ccccc21)c1cccs1`, for which the inhibition worked out at 3.8%.
On to `O=C(NCCC1=CCCCC1)C(Cc1ccccc1)NS(=O)(=O)c1cccc2cccnc12` (stereo not given), for which the inhibition was 19.3%.
For `COc1ccccc1CNC(=O)C1CCCN(c2ncnc3onc(-c4ccc(F)cc4)c23)C1` (stereo not given), the inhibition was found to be 16%.
As for `O=C(CSc1nc2nccnc2c(=O)n1Cc1cccs1)NCCc1ccccc1`, the inhibition stood at 6%.
Turning to `COc1ccccc1NC(=O)C(Cc1ccccc1)NS(=O)(=O)c1cccc2cccnc12` (stereo not given), the inhibition was 19.3%.
On to `O=S(=O)(c1cccc2cccnc12)N1CCN(Cc2ccc3c(c2)OCO3)CC1`, for which the inhibition turned out to be 0%.
Turning to `COc1ccc(CNC(=O)C2CCCN(c3ncnc4onc(C)c34)C2)cc1` (stereo not given), the inhibition amounted to 4.6%.
On to `Cc1ccc(CNC(=O)C(Cc2ccccc2)NS(=O)(=O)c2cccc3cccnc23)cc1` (stereo not given), for which the inhibition was 0%.
Then `COc1cccc(CNC(=O)C(Cc2ccccc2)NS(=O)(=O)c2cccc3cccnc23)c1` (stereo not given), with 0.8%.
Take `O=C(C(Cc1ccccc1)NS(=O)(=O)c1cccc2cccnc12)N1CCC2(CC1)OCCO2` (stereo not given): the inhibition turned out to be 9%.
For the compound `CCC(Sc1nc2ccsc2c(=O)n1Cc1ccc2c(c1)OCO2)C(=O)NCc1ccco1` (stereo not given), the inhibition stood at 41%.
For the compound `COc1ccccc1C1CC(c2c(O)[nH]c(=O)n(CCc3ccccc3)c2=O)=Nc2ccccc2S1` (stereo not given), the inhibition stood at 18%.
Take `CCc1ccc(CNC(=O)C2CCCN(c3ncnc4onc(-c5ccc(F)cc5)c34)C2)cc1` (stereo not given): the inhibition stood at 7%.
In the case of `O=C(NCC1COc2ccccc2O1)C(Cc1ccccc1)NS(=O)(=O)c1ccc2nsnc2c1` (stereo not given), the inhibition came out at 20%.
Under `Cc1cccc(NC(=O)C(Cc2ccccc2)NS(=O)(=O)c2cccc3nsnc23)n1` (stereo not given) stands 17.7%; under `O=C(c1ccco1)N1CCN(C(=O)C(Cc2ccccc2)NS(=O)(=O)c2ccc3nsnc3c2)CC1` (stereo not given), 22%; under `COc1cccc(C(CC(=O)NCCCN2CCOCC2)NS(=O)(=O)c2ccc(C)cc2)c1OC` (stereo not given), 0%.
In the case of `Cc1cccc(CN2C(=O)c3ccccc3Sc3ccc(C(=O)NCc4cccs4)cc32)c1`, the inhibition came to 8.3%.
Then `O=C(CCCn1c(=O)c2sccc2n(Cc2ccc(F)cc2)c1=O)NCc1ccco1`, with 0%; and `Nc1c([S+]([O-])Cc2ccc(Cl)cc2)sc2nc(-c3cccs3)cc(-c3ccccc3)c12` (stereo not given), with 1%; and `CCOC(=O)C(NC(=O)/C(=C/c1ccc(Cl)cc1)NC(=O)c1ccco1)C(C)C` (stereo not given), with 0%.
`O=C(N/N=C/c1ccc(Br)s1)c1cc(-c2ccccc2)nc2ccccc12`: the inhibition was 5%.
Take `COc1ccc(C(CC(=O)NCCN2CCOCC2)NS(=O)(=O)c2ccc(Cl)cc2)cc1` (stereo not given): the inhibition was 0%.
Consider `COc1ccc(CCNC(=O)C(Cc2ccccc2)NS(=O)(=O)c2ccc(Br)cc2)cc1OC` (stereo not given), for which the inhibition is 14%.
Consider `CC(C)c1ccc(S(=O)(=O)c2nnn3c2nc(NC(C)c2ccccc2)c2sccc23)cc1` (stereo not given), for which the inhibition came out at 8%.
For the compound `O=C(NCc1ccc(Cl)cc1)C(Cc1ccccc1)NS(=O)(=O)c1cccc2cccnc12` (stereo not given), the inhibition is 9.1%.
Then `O=C(NC1CCCc2ccccc21)C(Cc1ccccc1)NS(=O)(=O)c1cccc2nsnc12` (stereo not given), with 0%; and `O=C(CSc1nc2ccccc2n1S(=O)(=O)c1ccc(Cl)cc1)NCCc1ccccc1`, with 13.6%; and `COc1ccc(/C=N/NC(=O)c2sc3ccccc3c2Cl)cc1CSc1ccccn1`, with 0%.
Under `O=C(O)CCCCCNC(=O)/C(=C/c1ccccc1)NC(=O)c1ccco1` stands 0%; under `Cc1cccc(C)c1NC(=S)N/N=C\c1cn(C)c2ccc(S(=O)(=O)N3CCOCC3)cc12`, 0%.
Then `COc1ccc([N+](=O)[O-])cc1NC(=O)C(Cc1ccccc1)NS(=O)(=O)c1cccc2nsnc12` (stereo not given), with 8%; and `O=C(NCc1ccccc1Cl)C(Cc1ccccc1)NS(=O)(=O)c1cccc2cccnc12` (stereo not given), with 21.4%; and `O=C(Nc1ccccc1)C(Cc1ccccc1)NS(=O)(=O)c1cccc2cccnc12` (stereo not given), with 0%.
For the compound `O=C(Cn1c(=O)n(Cc2ccco2)c(=O)c2sc3ccccc3c21)NCc1ccc(Cl)cc1`, the inhibition is 0%.
Under `O=S(=O)(c1cccc(SCc2ccccc2)c1)c1cccc(SCc2ccccc2)c1` stands 44.2%; under `O=C(CC(NS(=O)(=O)c1ccc(Cl)cc1)c1ccco1)NCc1cccnc1` (stereo not given), 9.6%; under `Cc1ccc(C)c(NC(=O)C(Cc2ccccc2)NS(=O)(=O)c2cccc3cccnc23)c1` (stereo not given), 0%.
`CN1CCN(c2ccccc2NC(=O)C(Cc2ccccc2)NS(=O)(=O)c2cccc3nsnc23)CC1` (stereo not given): the inhibition stood at 9.6%.
On to `O=C(CCNS(=O)(=O)c1cccc2nsnc12)N(CCc1ccccc1)Cc1ccccc1`, for which the inhibition amounted to 0%.
Under `COc1ccc(NC(=O)C(Cc2ccccc2)NS(=O)(=O)c2cccc3cccnc23)c(OC)c1` (stereo not given) stands 22.5%; under `COc1ccc(OC)c(CNC(=O)C2CCCN(c3ncnc4onc(-c5ccc(F)cc5)c34)C2)c1` (stereo not given), 28%.
Turning to `O=C(CSc1nc2ccccc2c(=O)n1Cc1ccc2c(c1)OCO2)NCc1ccco1`, the inhibition was determined as 34.2%.
Turning to `O=C1c2cccnc2C(=O)N1Cc1ccc(F)cc1S(=O)(=O)N1CCN(c2ccccc2F)CC1`, the inhibition is 2.3%.
For the compound `COc1ccc(Cc2cccc(CNC(=O)C3CCCN(c4ncnc5onc(-c6ccc(F)cc6)c45)C3)c2)cc1` (stereo not given), the inhibition was 39%.
Then `O=C(C(Cc1ccccc1)NS(=O)(=O)c1cccc2cccnc12)N1CCOCC1` (stereo not given), with 4.5%; and `COc1ccc(CCNC(=O)CN(CCc2ccccc2)S(=O)(=O)c2ccccc2)cc1OC`, with 15.2%.
On to `O=C(CCn1c(=O)c2ccccc2n(Cc2cc(=O)n3ccccc3n2)c1=O)NCc1ccco1`, for which the inhibition is 15%.
Under `COc1ccc(Cl)cc1NC(=O)C(Cc1ccccc1)NS(=O)(=O)c1cccc2cccnc12` (stereo not given) stands 8%.
Regarding `CCC1CCCCN1CCNC(=O)C(Cc1ccccc1)NS(=O)(=O)c1ccc2nsnc2c1` (stereo not given), the inhibition worked out at 0%.
As for `CCOC(=O)N1CCC(NC(=O)C(Cc2ccccc2)NS(=O)(=O)c2cccc3nsnc23)CC1` (stereo not given), the inhibition turned out to be 0%.
Then `CCN(CCNC(=O)C(Cc1ccccc1)NS(=O)(=O)c1cccc2nsnc12)c1ccccc1` (stereo not given), with 8%; and `CC1CCN(CCNC(=O)C(Cc2ccccc2)NS(=O)(=O)c2cccc3cccnc23)CC1` (stereo not given), with 7%; and `COc1ccc(OC)c(CNC(=O)C2CCCN(c3ncnc4onc(C)c34)C2)c1` (stereo not given), with 0%.
Regarding `COc1ccccc1CNC(=O)C(Cc1ccccc1)NS(=O)(=O)c1cccc2nsnc12` (stereo not given), the inhibition came out at 4.8%.
Consider `COc1ccccc1CNC(=O)C(Cc1ccccc1)NS(=O)(=O)c1cccc2cccnc12` (stereo not given), for which the inhibition amounted to 9.6%.
Consider `Cc1cc(C)cc(-n2c(=O)c3sccc3n(CC(=O)N3CCN(c4ccccc4)CC3)c2=O)c1`, for which the inhibition came to 2.2%.
Under `O=C(NCc1ccccc1)C(Cc1ccccc1)NS(=O)(=O)c1cccc2cccnc12` (stereo not given) stands 11.2%; under `O=C(NCc1ccc(Cl)cc1)C1CCCN(c2ncnc3onc(-c4ccc(F)cc4)c23)C1` (stereo not given), 23.6%.
As for `O=C(NCc1ccco1)C(Cc1ccccc1)NS(=O)(=O)c1ccc2nsnc2c1` (stereo not given), the inhibition amounted to 21%.
Then `O=C(NCC1CCCO1)C(Cc1ccccc1)NS(=O)(=O)c1cccc2nsnc12` (stereo not given), with 2%.
`O=C(NC(Cc1c[nH]c2ccccc12)C(=O)OCC(=O)c1ccc(Cl)cc1)Oc1ccccc1` (stereo not given): the inhibition was found to be 29%.
As for `Cc1ccc(S(=O)(=O)NC(CC(=O)NCc2cccnc2)c2ccco2)cc1` (stereo not given), the inhibition turned out to be 7%.
Then `O=C(NCc1ccccc1)C(Cc1ccccc1)NS(=O)(=O)c1cccc2nsnc12` (stereo not given), with 3.2%; and `O=C(NCCc1ccccc1)C(Cc1ccccc1)NS(=O)(=O)c1cccc2nsnc12` (stereo not given), with 0%.
Then `Cc1cccc(CN2C(=O)c3ccccc3Sc3ccc(C(=O)NCc4ccco4)cc32)c1`, with 26%; and `O=C(NC1CCCCCC1)C(Cc1ccccc1)NS(=O)(=O)c1cccc2nsnc12` (stereo not given), with 0%; and `N#Cc1ccccc1Cn1c(=O)n(CCC(=O)NCc2ccc3c(c2)OCO3)c(=O)c2ccccc21`, with 1%.
As to `Cc1ccc(S(=O)(=O)NC(Cc2ccc(F)cc2)C(=O)NC(CCCNC(=N)N)C(=O)O)cc1` (stereo not given) (Tos-[Phe(4-F)]-Arg-OH; configuration not given here), the inhibition worked out at 0%.
Then `O=C(NCc1cccnc1)C(Cc1ccccc1)NS(=O)(=O)c1cccc2nsnc12` (stereo not given), with 35%.
As to `Cc1ccc(Cl)cc1NC(=O)C(Cc1ccccc1)NS(=O)(=O)c1cccc2nsnc12` (stereo not given), the inhibition was 3.2%.
Then `COc1ccc(CCNC(=O)C(Cc2ccccc2)NS(=O)(=O)c2ccc(Cl)cc2)cc1OC` (stereo not given), with 14%; and `NS(=O)(=O)c1ccc(CCNC(=O)C(Cc2ccccc2)NS(=O)(=O)c2cccc3nsnc23)cc1` (stereo not given), with 9.6%.

A word on the inhibition: it is the change of the read-out against control, counted positive when it falls.

The record behind these values is ChEMBL document CHEMBL1629507, “Small molecule inhibitors of hantavirus infection” (Bioorg Med Chem Lett, 2010).
